Activity calls are given as the source filed them. The calls are words filed in the database; no cut-off is given here.
Key:
[1] = ABTS radical scavenging activity assessed as trolox equivalent antioxidant capacity; assay type: functional
In short: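 ABTS radical cation diluted in PBS pH 7.4 to absorbance 0.700 (±0.02) at 734 nm, 25 °C. Compound added from ethanol stock. Absorbance decrease read at 1, 3 and 5 min. Percent reduction at 5 min plotted against concentration ([…] as printed); slope divided by Trolox slope gives TEAC. Run at least three times on separate occasions.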

Hepa 1c1c7 [2] = assay: Induction of quinone reductase activity in mouse Hepa 1c1c7 cells at 12.5 uM after 24 hrs relative to control; assay type: cell-based
In short: (§1)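 Cells seeded at 10⁴/well and grown 24 h in α-MEM with 10% FCS, 5% CO₂, 37 °C. They were then exposed 24 h to compound (DMSO ≤0.5% final), using the same concentration as the viability test. Lysis used digitonin/EDTA. MTT-coupled menadione reduction mix was added (Tris pH 7.4, FAD, G6P, NADP, G6PDH). Reaction stopped after 5 min with dicoumarol and read at 590 nm. Result is blank-corrected treated/control (0.5% DMSO) ratio, mean ± SD, n = 3. Lines 12-14 used the c1 mutant, which lacks CYP1A1-dependent AHH activity.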

[3] = Cytotoxicity against mouse Hepa 1c1c7 cells assessed as cell viability at 12.5 uM after 24 hrs by MTT assay; assay type: functional; conditions: Hepa-1c1c7, 24 h, read-out: Activity
In short: (§2)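 Hepa 1c1c7 murine hepatoma cells exposed for 24 h to compound from DMSO stock, serially diluted to final […], with DMSO ≤1% final. MTT then added for 3 h, cells lysed, and formazan read at 590 nm. Blank-subtracted absorbance expressed as % of untreated control wells. Mean of at least three independent determinations.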

Hepa 1c1c7 [4] = assay: Induction of quinone reductase activity in mouse Hepa 1c1c7 cells at 1 uM after 24 hrs relative to control; assay type: cell-based; in short: as §1
[5] = Cytotoxicity against mouse Hepa 1c1c7 cells assessed as cell viability at 1 uM after 24 hrs by MTT assay; assay type: functional; conditions: Hepa-1c1c7, 24 h, read-out: Activity; in short: as §2
Hepa 1c1c7 [6] = assay: Induction of quinone reductase activity in mouse Hepa 1c1c7 cells assessed as concentration required to double the enzyme activity; assay type: cell-based
In short: (§3)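 Hepa 1c1c7 wild-type or AHH-deficient c1 mutant cells, 10⁴ per well, grown for 24 h in α-MEM with 10% FCS at 37 °C and 5% CO₂, then exposed to compound from DMSO stock (final DMSO ≤0.5%) for 24 h. Cells were digitonin/EDTA-lysed and given an NADP/G6P-regenerating mix with FAD, MTT and menadione for 5 min. The reaction was stopped with dicoumarol and read at 590 nm; CD is the concentration doubling QR activity versus the DMSO control.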

Hepa 1c1c7c1 [7] = assay: Induction of quinone reductase activity in mouse mutant Hepa 1c1c7c1 cells assessed as concentration required to double the enzyme activity; assay type: cell-based; in short: as §3
[8] = Cytotoxicity against mouse Hepa 1c1c7 cells assessed as cell viability at 25 uM after 24 hrs by MTT assay; assay type: functional; conditions: Hepa-1c1c7, 24 h, read-out: Activity; in short: as §2
Hepa 1c1c7 [9] = assay: Induction of quinone reductase activity in mouse Hepa 1c1c7 cells at 25 uM after 24 hrs relative to control; assay type: cell-based; in short: as §1
Hepa 1c1c7c1 [10] = assay: Induction of quinone reductase in mouse mutant Hepa 1c1c7c1 cells at 12.5 uM after 24 hrs relative to control; assay type: cell-based; in short: as §1
Hepa 1c1c7 [11] = assay: Induction of quinone reductase activity in mouse Hepa 1c1c7 cells at 5 uM after 24 hrs relative to control; assay type: cell-based; in short: as §1
[12] = Cytotoxicity against mouse Hepa 1c1c7 cells assessed as cell viability at 5 uM after 24 hrs by MTT assay; assay type: functional; conditions: Hepa-1c1c7, 24 h, read-out: Activity; in short: as §2
Hepa 1c1c7 [13] = assay: Induction of quinone reductase activity in mouse Hepa 1c1c7 cells at 6.3 uM after 24 hrs relative to control; assay type: cell-based; in short: as §1
[14] = Cytotoxicity against mouse Hepa 1c1c7 cells assessed as cell viability at 6.3 uM after 24 hrs by MTT assay; assay type: functional; conditions: Hepa-1c1c7, 24 h, read-out: Activity; in short: as §2

Question: What does the source list for `COc1ccc(/C=C\c2cc(O)cc(O)c2)cc1`?
Answer: Activity [1]: 1.86; Activity (Hepa 1c1c7 [2]): 1.04; viability at 12.5 µM [3]: 96%

Question: Which results are given for `COc1ccc(/C=C/c2cc(OC)c(OC)c(OC)c2)cc1`?
Answer: Activity (Hepa 1c1c7 [4]): < 1; viability at 1 µM [5]: 86%

Question: Which Activity (Hepa 1c1c7 [4]) does the source give for `COc1ccc(/C=C\c2ccccc2OC)cc1` here?
Answer: < 1

Question: What about the viability at 1 µM [5] of the same compound?
Answer: 56%

Question: For `COc1ccc(/C=C\c2cccc(OC)c2)cc1`, which Activity (Hepa 1c1c7 [4]) is on record?
Answer: < 1

Question: What about the viability at 1 µM [5] of the same compound?
Answer: 92%

Question: With `COc1ccc(/C=C\c2ccc(OC)c(OC)c2)cc1` [7Z-3,4,4'-TRIMETHOXYSTILBENE] as the compound, how does the Activity (Hepa 1c1c7 [4]) read?
Answer: < 1

Question: And the viability at 1 µM [5]?
Answer: 86%

Question: For `Oc1cc(O)cc(/C=C/c2ccccc2)c1` [PINOSYLVIN], which Activity [1] is on record?
Answer: 2.04

Question: And the Activity (Hepa 1c1c7 [2])?
Answer: 1.07

Question: What about the viability at 12.5 µM [3] of the same compound?
Answer: 61%

Question: With `C[S+]([O-])CCCCN=C=S` (stereo unspecified) as the compound, how does the Activity (Hepa 1c1c7 [6]) read?
Answer: 0.26 µM

Question: And the Activity (Hepa 1c1c7c1 [7])?
Answer: 0.28 µM

Question: For `COc1ccc(/C=C/c2ccc(OC)c(OC)c2)cc1`, which Activity (Hepa 1c1c7 [4]) is on record?
Answer: < 1

Question: What about the viability at 1 µM [5] of the same compound?
Answer: 100%

Question: With `COc1ccc(/C=C\c2cc(OC)c(OC)c(OC)c2)cc1` as the compound, how does the Activity (Hepa 1c1c7 [4]) read?
Answer: < 1

Question: What about the viability at 1 µM [5] of the same compound?
Answer: 88%

Question: What does the source list for `COc1ccc(/C=C/c2cc(O)cc(O)c2)cc1` [RESVERATROL 4'-METHYL ETHER]?
Answer: Activity [1]: 2.49; Activity (Hepa 1c1c7 [2]): 1.14; viability at 12.5 µM [3]: 87%

Question: With `O=c1cc(-c2ccccc2)oc2ccc3ccccc3c12` as the compound, how does the Activity (Hepa 1c1c7 [6]) read?
Answer: 0.028 µM

Question: What about the Activity (Hepa 1c1c7c1 [7]) of the same compound?
Answer: inactive

Question: With `COc1ccc(/C=C/c2cc(OC)cc(OC)c2)cc1` [TRISMETHOXYRESVERATROL] as the compound, how does the Activity (Hepa 1c1c7 [4]) read?
Answer: < 1

Question: What about the viability at 1 µM [5] of the same compound?
Answer: 94%

Question: For `COc1ccc(/C=C/c2ccc(OC)cc2OC)cc1`, which Activity (Hepa 1c1c7 [2]) is on record?
Answer: 1.18

Question: And the viability at 12.5 µM [3]?
Answer: 58%

Question: What does the source list for `COc1ccc(/C=C\c2ccc(OC)cc2OC)cc1`?
Answer: Activity (Hepa 1c1c7 [4]): < 1; viability at 1 µM [5]: 85%

Question: For `Oc1ccc(/C=C/c2cc(O)cc(O)c2)cc1` [RESVERATROL], which viability at 25 µM [8] is on record?
Answer: 55%

Question: And the Activity [1]?
Answer: 2.74

Question: What about the Activity (Hepa 1c1c7 [9]) of the same compound?
Answer: 1.5

Question: And the Activity (Hepa 1c1c7 [2])?
Answer: 1.24

Question: What about the fold induction (Hepa 1c1c7c1 [10]) of the same compound?
Answer: 1.16

Question: What about the viability at 12.5 µM [3] of the same compound?
Answer: 80%

Question: Which results are given for `COc1ccc(/C=C/c2c(OC)cccc2OC)cc1`?
Answer: Activity (Hepa 1c1c7 [2]): 1.92; Activity (Hepa 1c1c7c1 [10]): 1.05 µM; viability at 12.5 µM [3]: 90%

Question: Which Activity (Hepa 1c1c7 [2]) does the source give for `COc1ccc(/C=C/c2ccc(OC)cc2)cc1` here?
Answer: 1.14

Question: And the viability at 12.5 µM [3]?
Answer: 67%

Question: What does the source list for `COc1ccc(/C=C\c2cc(OC)cc(OC)c2)cc1` [8Z-3,4',5-TRIMETHOXYSTILBENE]?
Answer: Activity (Hepa 1c1c7 [4]): < 1; viability at 1 µM [5]: 82%

Question: With `COc1ccc(/C=C\c2cccc(O)c2)cc1` as the compound, how does the Activity [1] read?
Answer: 1.04

Question: And the Activity (Hepa 1c1c7 [11])?
Answer: < 1

Question: And the viability at 5 µM [12]?
Answer: 90%

Question: For `COc1ccccc1/C=C/c1ccccc1OC`, which Activity (Hepa 1c1c7 [2]) is on record?
Answer: 1.81

Question: And the fold induction (Hepa 1c1c7c1 [10])?
Answer: < 1

Question: What about the viability at 12.5 µM [3] of the same compound?
Answer: 82%

Question: Which results are given for `COc1ccc(/C=C/c2cccc(OC)c2)cc1`?
Answer: Activity (Hepa 1c1c7 [2]): 1.44; fold induction (Hepa 1c1c7c1 [10]): < 1; viability at 12.5 µM [3]: 90%

Question: Which Activity (Hepa 1c1c7 [2]) does the source give for `COc1ccc(/C=C/c2ccccc2O)cc1` [2-hydroxy-4'-methoxystilbene] here?
Answer: 1.13

Question: And the viability at 12.5 µM [3]?
Answer: 80%

Question: For `COc1ccc(/C=C/c2cccc(O)c2)cc1`, which Activity [1] is on record?
Answer: 1.11

Question: What about the Activity (Hepa 1c1c7 [2]) of the same compound?
Answer: 1.08

Question: And the viability at 12.5 µM [3]?
Answer: 81%

Question: Which results are given for `COc1ccc(/C=C/c2ccc(OC)c(O)c2)cc1`?
Answer: Activity [1]: 1.29; Activity (Hepa 1c1c7 [2]): 1.33; viability at 12.5 µM [3]: 77%

Question: Which Activity (Hepa 1c1c7 [13]) does the source give for `COc1ccc(/C=C/c2ccccc2OC)cc1` here?
Answer: 1.8

Question: What about the Activity (Hepa 1c1c7 [2]) of the same compound?
Answer: 2.04

Question: What about the fold induction (Hepa 1c1c7c1 [10]) of the same compound?
Answer: 1.14

Question: What about the viability at 12.5 µM [3] of the same compound?
Answer: 58%

Question: What about the viability at 6.3 µM [14] of the same compound?
Answer: 73%

Question: Which Activity [1] does the source give for `COc1ccc(/C=C\c2ccc(OC)c(O)c2)cc1` here?
Answer: 1.11

Question: What about the Activity (Hepa 1c1c7 [11]) of the same compound?
Answer: < 1

Question: And the viability at 5 µM [12]?
Answer: 75%

Question: With `COc1ccc(/C=C\c2ccc(OC)cc2)cc1` as the compound, how does the Activity (Hepa 1c1c7 [2]) read?
Answer: 1.06

Question: What about the viability at 12.5 µM [3] of the same compound?
Answer: 64%

From ChEMBL document CHEMBL1147212, “Quinone reductase induction activity of methoxylated analogues of resveratrol” (2007)
